ChEMBL document CHEMBL1139530, “Synthesis and antibacterial properties of novel hydrolyzable cationic amphiphiles. Incorporation of multiple head groups leads to impressive antibacterial activity” (2005)

How the values were obtained:
Assay type in all cases: functional
Escherichia coli = experiment: Minimum bactericidal concentration against Escherichia coli
Summary of the method: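 E. coli from a freeze-dried ampule was streaked on LB agar (37 °C, 24 h), and a single colony was grown in LB for 10 h at 37 °C with shaking to 10⁸-10⁹ cells/mL. Amphiphile from a sterile-water stock, or water as the control, was incubated 5 h at 37 °C with shaking. Dilutions were spread on LB agar for 24 h at 37 °C. MBC is the lowest concentration with no colonies, averaged over three experiments.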

Shigella sonnei = experiment: Minimum bactericidal concentration against Shigella sonnei
Summary of the method: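 A single S. sonnei colony was grown in LB for 12 h at 37 °C with shaking to 10⁷-10⁸ cells/mL, then exposed in tubes to amphiphile from a sterile-water stock, or water as the control, for 5 h at 37 °C with shaking. Diluted samples were spread on LB agar and incubated 24 h at 37 °C. MBC is the lowest concentration leaving no colonies; the value is the mean of three experiments.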

Enterococcus faecalis = experiment: Minimum bactericidal concentration against Enterococcus faecalis
Summary of the method: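 Spread-plate MBC in LB broth (pH ≈7). E. faecalis came from a blood agar colony and was grown 12 h at 37 °C with shaking to 10⁷-10⁸ cells/mL. Amphiphile was added from a sterile-water stock, with water as the control, then incubated 5 h at 37 °C with shaking. Dilutions were plated on LB agar for 24 h at 37 °C. MBC is the lowest concentration giving no colonies; the value is the mean of three experiments.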

Staphylococcus aureus = experiment: Minimum bactericidal concentration against Staphylococcus aureus
Summary of the method: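 S. aureus came from a blood agar colony and was grown in LB for 10 h at 37 °C with shaking to 10⁹-10¹⁰ cells/mL. Cells were exposed 5 h at 37 °C with shaking to amphiphile from a sterile-water stock, with water as the control. Dilutions were plated on LB agar for 24 h at 37 °C. MBC is the lowest concentration giving no colonies, averaged over three separate experiments.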

Molecule | MBC (Escherichia coli) [µM] | MBC (Shigella sonnei) [µM] | MBC (Enterococcus faecalis) [µM] | MBC (Staphylococcus aureus) [µM]
CCCCCCCCCCCCCCC(COC(=O)C[N+](C)(C)C)COC(=O)C[N+](C)(C)C | 9.7 | 14.9 | 12 | 15.1
CCCCCCCCCCCCCCC(COC(=O)C[n+]1ccccc1)COC(=O)C[n+]1ccccc1 | 8.2 | 8.9 | 10.4 | 13.9
Hexadecyl-trimethyl-ammonium bromide | 16.9 | 18.3 | 18.5 | 18.9
CCCCCCCCCCCCCCCCOC(=O)C[N+](C)(C)C | 20.6 | 33.8 | 22.5 | 24.5
CCCCCCCCCCCCCCC(COC(=O)C[n+]1ccccc1)(COC(=O)C[n+]1ccccc1)COC(=O)C[n+]1ccccc1 | 6.5 | 3.5 | 4.9 | 5.2
CCCCCCCCCCCCCCCC[n+]1ccccc1 [CETYLPYRIDINIUM BROMIDE] | 10.4 | 12.4 | 16.3 | 15.6
CCCCCCCCCCCCCCC(COC(=O)C[N+](C)(C)C)(COC(=O)C[N+](C)(C)C)COC(=O)C[N+](C)(C)C | 7.3 | 9.6 | 9 | 11.3
